Test results taken from paper PMC6519384 (Andrology, 2018).

Tests used:
blood esterases = assay: Ex vivo addition of TU to blood in different blood collection tubes; type: in vitro ADME, human
Summary of the method: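 Venous blood from hypogonadal or healthy men is aliquoted (2 mL) into duplicate plain or inhibitor-containing tubes. TU in methanol (≤1% methanol) is added to 30–1000 ng/mL final, then held 30/60 min at 4 °C or RT before centrifugation. T is extracted with ethyl acetate:hexane (3:2) and measured by LC‑MS/MS (m/z 289.2/109.0, D2‑T internal standard). Results are % difference vs the average plain tube with no ester added.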

[1] = Single oral dose of 316 mg TU in hypogonadal men; type: in vivo, human; details: TU concentrations below 15 ng/mL; oral 316 mg TU
Summary of the method: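 Eight hypogonadal men received one 316 mg oral TU dose in a self‑emulsifying system just before a meal. Blood was drawn at −30 and 0 min, then hourly for 12 h, into plain and NaF‑EDTA tubes. T was measured by LC‑MS/MS after ethyl acetate:hexane (3:2) extraction. The % difference in T between tube types was plotted against the matching average TU, with regression.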

[2] = TU added to serum with increasing NaF, T measured; type: in vitro ADME, human; details: 500 ng/mL TU added to two serum samples or an aqueous solution
[3] = TU 300 ng/mL, K2EDTA (1.8 mg/mL) tube, 30 min 4 °C, Experiment 2
[4] = TU 300 ng/mL, K2EDTA (1.8 mg/mL) tube, 60 min 4 °C, Experiment 2
[5] = TU 300 ng/mL, K2EDTA (1.8 mg/mL) tube, 60 min RT, Experiment 2
[6] = TU 300 ng/mL, NaF (1.5 mg/mL) + Na2EDTA (3 mg/mL) tube, 60 min RT, Experiment 2
[7] = TU 300 ng/mL, NaF (5 mg/mL) + K2Oxalate (4 mg/mL) tube, 60 min RT, Experiment 2
[8] = TU 300 ng/mL, NaF (15 mg/mL) tube, 30 min 4 °C, Experiment 1
[9] = TU 300 ng/mL, NaF (15 mg/mL) tube, 30 min RT, Experiment 1
[10] = TU 300 ng/mL, P800 tube, 30 min 4 °C, Experiment 2
[11] = TU 300 ng/mL, P800 tube, 60 min 4 °C, Experiment 2
[12] = TU 300 ng/mL, P800 tube, 60 min RT, Experiment 2
[13] = TU 300 ng/mL, Plain tube, 30 min 4 °C, Experiment 1
[14] = TU 300 ng/mL, Plain tube, 30 min RT, Experiment 1
[15] = TU 300 ng/mL, P‐800 tube, 30 min 4 °C, Experiment 1
[16] = TU 300 ng/mL, P‐800 tube, 30 min RT, Experiment 1
[17] = TU 600 ng/mL, K2EDTA (1.8 mg/mL) tube, 30 min 4 °C, Experiment 2
[18] = TU 600 ng/mL, K2EDTA (1.8 mg/mL) tube, 60 min 4 °C, Experiment 2
[19] = TU 600 ng/mL, K2EDTA (1.8 mg/mL) tube, 60 min RT, Experiment 2
[20] = TU 600 ng/mL, NaF (1.5 mg/mL) + Na2EDTA (3 mg/mL) tube, 60 min RT, Experiment 2
[21] = TU 600 ng/mL, NaF (5 mg/mL) + K2Oxalate (4 mg/mL) tube, 60 min RT, Experiment 2
[22] = TU 600 ng/mL, NaF (15 mg/mL) tube, 30 min 4 °C, Experiment 1
[23] = TU 600 ng/mL, NaF (15 mg/mL) tube, 30 min RT, Experiment 1
[24] = TU 600 ng/mL, P800 tube, 30 min 4 °C, Experiment 2
[25] = TU 600 ng/mL, P800 tube, 60 min 4 °C, Experiment 2
[26] = TU 600 ng/mL, P800 tube, 60 min RT, Experiment 2
[27] = TU 600 ng/mL, Plain tube, 30 min 4 °C, Experiment 1
[28] = TU 600 ng/mL, Plain tube, 30 min 4 °C, Experiment 2
[29] = TU 600 ng/mL, Plain tube, 30 min RT, Experiment 1
[30] = TU 600 ng/mL, Plain tube, 60 min 4 °C, Experiment 2
[31] = TU 600 ng/mL, Plain tube, 60 min RT, Experiment 2
[32] = TU 600 ng/mL, P‐800 tube, 30 min 4 °C, Experiment 1
[33] = TU 600 ng/mL, P‐800 tube, 30 min RT, Experiment 1

## CCCCCCCCCCC(=O)O[C@H]1CC[C@H]2[C@@H]3CCC4=CC(=O)CC[C@]4(C)[C@H]3CC[C@]12C [TU, testosterone undecanoate]
Blood esterases; [3]
  % difference vs. no TU added: +20.5%
  Measured T: 534.5 ng/dL
Blood esterases; [4]
  % difference vs. no TU added: +14.7%
  Measured T: 521.5 ng/dL
Blood esterases; [5]
  % difference vs. no TU added: +129.7%
  Measured T: 1105.0 ng/dL
Blood esterases; [6]
  % difference vs. no TU added: +57.5%
  Measured T: 705.0 ng/dL
Blood esterases; [7]
  % difference vs. no TU added: +79.5%
  Measured T: 717.0 ng/dL
Blood esterases; [8]
  % difference vs. no TU added: −0.6%
  Measured T: 269.5 ng/dL
Blood esterases; [9]
  % difference vs. no TU added: +16.4%
  Measured T: 301.5 ng/dL
Blood esterases; [10]
  % difference vs. no TU added: +13.1%
  Measured T: 492.5 ng/dL
Blood esterases; [11]
  % difference vs. no TU added: +3.3%
  Measured T: 491.5 ng/dL
Blood esterases; [12]
  % difference vs. no TU added: +100.9%
  Measured T: 860.0 ng/dL
Blood esterases; [13]
  % difference vs. no TU added: +17.9%
  Measured T: 412.0 ng/dL
Blood esterases; TU 300 ng/mL, Plain tube, 30 min 4 °C, Experiment 2
  Measured T: 624.5 ng/dL
Blood esterases; [14]
  % difference vs. no TU added: +43.1%
  Measured T: 505.0 ng/dL
Blood esterases; TU 300 ng/mL, Plain tube, 60 min 4 °C, Experiment 2
  Measured T: 741.5 ng/dL
Blood esterases; TU 300 ng/mL, Plain tube, 60 min RT, Experiment 2
  Measured T: 984.0 ng/dL
Blood esterases; [15]
  % difference vs. no TU added: +18.7%
  Measured T: 384.0 ng/dL
Blood esterases; [16]
  % difference vs. no TU added: +41.7%
  Measured T: 467.0 ng/dL
Blood esterases; [17]
  % difference vs. no TU added: +21.6%
  Measured T: 539.5 ng/dL
Blood esterases; [18]
  % difference vs. no TU added: +47.3%
  Measured T: 669.5 ng/dL
Blood esterases; [19]
  % difference vs. no TU added: +266.9%
  Measured T: 1765.0 ng/dL
Blood esterases; [20]
  % difference vs. no TU added: +176.0%
  Measured T: 1235.0 ng/dL
Blood esterases; [21]
  % difference vs. no TU added: +171.6%
  Measured T: 1085.0 ng/dL
Blood esterases; [22]
  % difference vs. no TU added: +24.2%
  Measured T: 336.5 ng/dL
Blood esterases; [23]
  % difference vs. no TU added: +39.0%
  Measured T: 360.0 ng/dL
Blood esterases; [24]
  % difference vs. no TU added: +18.3%
  Measured T: 515.0 ng/dL
Blood esterases; [25]
  % difference vs. no TU added: +22.3%
  Measured T: 582.0 ng/dL
Blood esterases; [26]
  % difference vs. no TU added: +222.4%
  Measured T: 1380.0 ng/dL
Blood esterases; [27]
  % difference vs. no TU added: +30.3%
  Measured T: 455.5 ng/dL
Blood esterases; [28]
  % difference vs. no TU added: +23.7%
  Measured T: 541.0 ng/dL
Blood esterases; [29]
  % difference vs. no TU added: +130.6%
  Measured T: 814.0 ng/dL
Blood esterases; [30]
  % difference vs. no TU added: +88.8%
  Measured T: 794.0 ng/dL
Blood esterases; [31]
  % difference vs. no TU added: +271.8%
  Measured T: 1515.0 ng/dL
Blood esterases; [32]
  % difference vs. no TU added: +15.8%
  Measured T: 374.5 ng/dL
Blood esterases; [33]
  % difference vs. no TU added: +95.1%
  Measured T: 643.0 ng/dL
Blood esterases; TU added 30 ng/mL, blood from four hypogonadal men, plain tubes, baseline serum T 26.0 ± 6.2 ng/dL
  T measured: 48.9 ± 5.1 ng/dL
Blood esterases; highest TU concentration (1000 ng/mL), blood from hypogonadal men, plain tubes
  Increase in measured T from baseline: ≤ 22 fold
Blood esterases; increasing amounts of TU added to blood
  Reduction of overestimation of T by collecting blood into NaF tubes: 30–85%
Blood esterases; increasing amounts of TU added to plain tubes, Table 3, Experiments 1 and 2
  Overestimation of measured T levels: +24 to 272%
[1]
  Mean difference in T concentrations between plain and NaF‐EDTA tubes: ~0%
[2]
  Measured T levels after incubation with different amounts of NaF: did not increase
